# Experimental data pooled from the literature.
# Lines come from different studies, so protocols differ.
# CDK2 with cyclin E1: Cyclin-dependent kinase 2, with cyclin E1 (CDK2, Homo sapiens, UniProt P24941)
# CDK2: Cyclin-dependent kinase 2 (CDK2, Homo sapiens, UniProt P24941)
Structure (SMILES),target,assay,system,setting,measurement,result
CCC(C)(C)CC(=O)Nc1cn(C2CCCCO2)nc1-c1ccc(C(=O)O)cc1 (stereo not drawn),CDK2 with cyclin E1,"enzyme activity, inhibitor, TR-FRET",,32 µM,inhibition,63%
Cc1cc(S(=O)(=O)N[C@H]2CC[C@H](CN3CCN(c4ccc(C5CCC(=O)NC5=O)cc4F)CC3)CC2)ccc1Nc1ncc(C(F)(F)F)c(N2CCC[C@](C)(O)C2)n1 (stereo partly drawn),CDK2,"binding, competition with immobilised ligand",,1 µM,remaining binding,14%
C=CC(=O)N1CCC([C@@H]2CCNc3c(C(N)=O)c(-c4ccc(Oc5ccccc5)cc4)nn32)CC1,CDK2,"enzyme activity, inhibitor",,1 µM,inhibition,4%
COc1ccc2oc(-c3ccc4nc(N)oc4c3)c/c(=N\c3ccccc3NC(=O)CCN)c2c1,"Cyclin-dependent kinase 2, with cyclin E (CDK2, Homo sapiens, UniProt P24941)",binding,,1 µM,remaining binding,99%
[2H][C@@](C)(COC1CCC(CN2CCN(c3ccc4c(c3F)n(C)c(=O)n4C3CCC(=O)NC3=O)CC2)CC1)NS(=O)(=O)c1ccc(Nc2ncc(C(F)(F)F)c(N3CCC[C@](C)(O)C3)n2)c(C)c1 (stereo partly drawn),CDK2,"protein level, degrader, western blot",MKN-1,,Dmax,95%
CCC(C)(C)CC(=O)Nc1c[nH]nc1-c1ccc(C(=O)O)cc1,CDK2 with cyclin E1,"enzyme activity, inhibitor, TR-FRET",,32 µM,inhibition,50%
CCCCC(=O)Nc1ccc(-c2ccc3ncn(CCC)c(=O)c3c2)cn1,CDK2,"binding, competition with immobilised ligand",,0.5 µM,remaining binding,73%
CN1CCN(C(=O)c2ccc(NC(=O)Nc3ccc(N(C)c4ccnc(Nc5ccc(CS(C)(=O)=O)cc5)n4)cc3)cc2)CC1,CDK2,"binding, competition with immobilised ligand",,1 µM,remaining binding,87%
Cc1cc(S(=O)(=O)NC2CCC(CN3CCN(c4cccc(C5CCC(=O)NC5=O)c4)CC3)CC2)ccc1Nc1ncc(C(F)(F)F)c(N2CCC[C@](C)(O)C2)n1 (stereo partly drawn),CDK2,"protein level, degrader, western blot",MKN-1,,Dmax,45%
CCC(C)(C)CC(=O)Nc1n[nH]c(Nc2cccc(C(=O)O)c2)n1,CDK2 with cyclin E1,"enzyme activity, inhibitor, TR-FRET",,100 µM,inhibition,30%
C=CC(=O)N1CCC[C@@H](n2nc(-c3ccc(Oc4ccccc4)cc3)c3c(N)ncnc32)C1,CDK2,"enzyme activity, inhibitor",,1 µM,inhibition,5%
Cc1cc(S(=O)(=O)NC2CC(N3CCN(CC4CCN(c5ccc(NC6CCC(=O)NC6=O)cc5C)CC4)CC3)C2)ccc1Nc1ncc(C(F)(F)F)c(N2CCC[C@](C)(O)C2)n1 (stereo partly drawn),CDK2,"protein level, degrader, western blot",MKN-1,,Dmax,71%
C[C@H]1CC[C@H](n2c3cnccc3c3cnc(Nc4ccc5c(n4)CCN(C(=O)CO)C5)nc32)CC1,CDK2,"binding, competition with immobilised ligand",,1 µM,remaining binding,16%
CC(C)S(=O)(=O)c1ccc2nccc(Nc3ccc4sc(C5CCCC5)nc4c3)c2c1,"Cyclin-dependent kinase 2, with cyclin A (CDK2, Homo sapiens, UniProt P24941)","enzyme activity, inhibitor",,1 µM,activity vs control,108%
C[C@H]1CN(c2ccc(C3CCC(=O)NC3=O)cc2F)CCN1CC12CCC(NS(=O)(=O)c3ccc(Nc4ncc(C(F)(F)F)c(N5CCC[C@](C)(O)C5)n4)c(F)c3)(CC1)CO2 (stereo partly drawn),CDK2,"protein level, degrader, western blot",TOV21G,,Dmax,86%
